Results as given in the EternaBench riboswitch data.

Assays:
MS2 coat protein [1] = assay: apparent Kd, MS2 coat protein; higher = weaker binding; RNA-MaP array
Procedure, shortened: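 For each design, the apparent Kd is the median of binding-curve fits across its clusters. Designs measured on fewer than 10 clusters were dropped. The RNAs were transcribed from sequenced DNA templates on an Illumina sequencing chip and incubated at room temperature, with or without input ligand, with fluorescently labeled MS2 coat protein at 1.5 nM to 3 μM.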

MS2 coat protein [2] = assay: apparent Kd, MS2 coat protein; higher = weaker binding; RNA-MaP array; FMN 200 µM where present
Procedure, shortened: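 Binding was read on Illumina sequencing-chip clusters where stalled E. coli RNA polymerase had transcribed each design. A titration of SNAP-549-labelled MS2 coat protein began at 0.7 or 1.5 nM and doubled to 3 µM, once without ligand and once with constant ligand, in 100 mM Tris-HCl pH 7.5, 80 mM KCl, 4 mM MgCl2, BSA, DTT, yeast tRNA and Tween-20. The apparent Kd is the median of filtered per-cluster binding-curve fits, based on green signal normalised to red-channel RNA signal and control-cluster median Fmax.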

[3] = designed as: ON switch for flavin mononucleotide, no ligand
[4] = ligand present: flavin mononucleotide, designed as: ON switch for flavin mononucleotide
[5] = designed as: OFF switch for flavin mononucleotide, no ligand
[6] = ligand present: flavin mononucleotide, designed as: OFF switch for flavin mononucleotide

GCAGGCGUUAAGAAGGUUCUCCCACAUGAGGAUCACCCAUGUUGACAUGCUAGAGUCAUUACAAGAAAGGAUAUUAGCGAAUUG
apparent Kd (MS2 coat protein [1]; [3]): 114 nM | apparent Kd (MS2 coat protein [1]; [4]): 25.8 nM

AAAACGGGUUAGAAGGGCAAUUUUGAUGACAGUGCAGGAUAUAACUUGUGUCCGAAUAUGGACAUGAGGAUCACCCAUGUUAGU
apparent Kd (MS2 coat protein [1]; [3]): 468 nM | apparent Kd (MS2 coat protein [1]; [4]): 185 nM

ACAUGGAGGACAGGAUAUCCAUCUGGCCACCACGGAGAAGGGUCCACCCGACAUGAGGAUCACCCAUGUAUCAACGUGAUGAGU
apparent Kd (MS2 coat protein [1]; [3]): 23 nM | apparent Kd (MS2 coat protein [1]; [4]): 18.1 nM

GGACCAAGGAGGGAGGAUAUCACAUACAAAACAUGAGGAUCACCCAUGUAGAAGAGACAAGAUACAGAGAAGGCCCAGAAAUAAAA
apparent Kd (MS2 coat protein [1]; [3]): 14 nM | apparent Kd (MS2 coat protein [1]; [4]): 9.27 nM

CCACGGAGUUUAGGAUAUGUCGGCUUGGAGUUUACAGAAGGAAAUUGCGCAGCCACAUGAGGAUCACCCAUGUUCGGAAAUACG
apparent Kd (MS2 coat protein [1]; [3]): 31 nM | apparent Kd (MS2 coat protein [1]; [4]): 21.4 nM

AUUUUGGGAGGAUAUACAUGAGGAUCACCCAUGUUUUAGAACGUAAGAGAAUCCGGAGGUAGAAGGCCCUUCUG
apparent Kd (MS2 coat protein [1]; [5]): 180 nM | apparent Kd (MS2 coat protein [1]; [6]): 212 nM

GACACCGGUAUGGAGGAUAUGGGAGACAGUACAUGAGGAUCACCCAUGUCGUUAAGAAGAUAUCACCAGAAGGCCACUCGGUCGAG
apparent Kd (MS2 coat protein [1]; [3]): 13.5 nM | apparent Kd (MS2 coat protein [1]; [4]): 9.63 nM

UCGAUACCUCUAAUGAAGACAUGAGGAUCACCCAUGUUUAACAGAAGGUAGUCGGGAAGAUAGACUAAGGAUAUGUUGCAGGUG
apparent Kd (MS2 coat protein [1]; [5]): 9.63 nM | apparent Kd (MS2 coat protein [1]; [6]): 24.3 nM

CGUAAUGCACUAGGAUAUGUUGUAUAUACAACGACAGAAGGAGUUCCACAUGAGGAUCACCCAUGUCCAAACCAAUACUCAUCG
apparent Kd (MS2 coat protein [1]; [3]): 78.2 nM | apparent Kd (MS2 coat protein [1]; [4]): 64 nM

CUUCAGGCGGAGGAUAUCUUACAGUUAUCGUACAGAGAAGGCCGCACAUGAGGAUCACCCAUGUCAGGCGACUU
apparent Kd (MS2 coat protein [1]; [5]): 29.8 nM | apparent Kd (MS2 coat protein [1]; [6]): 162 nM

GUUUUGGUACGAGGAUAUAAUGCCCUUGGAGAGUUAGAAGGCGUACGGGCUGUCCAUUAGAUACAUGAGGAUCACCCAUGUGAG
apparent Kd (MS2 coat protein [1]; [5]): 14.7 nM | apparent Kd (MS2 coat protein [1]; [6]): 12.2 nM

AUAGAUAAGCAGAAGGGCUUGAGAUCCGUAACUAUUGACAUGAGGAUCACCCAUGUUCGUCCCUAGCAGGAUAUGCAAAGAAGC
apparent Kd (MS2 coat protein [1]; [3]): 61.2 nM | apparent Kd (MS2 coat protein [1]; [4]): 22.5 nM

AAGCCCAGGACGGCCGCCACUGUAAAAUGGUGGUUCGCCUGUAAGAACAUGAGGAUCACCCAUGUCAGGACCGGGUCCACGAGUU
apparent Kd (MS2 coat protein [1]; designed as: OFF switch for tryptophan, no ligand): 17.6 nM | apparent Kd (MS2 coat protein [1]; ligand present: tryptophan, designed as: OFF switch for tryptophan): 27.1 nM

AUAGAGGAAGGAUAUACAUGAGGAUCACCCAUGUAACGAAGUAGUUGGAUGCCAUGAAGUAGAAGGUCCAGAUG
apparent Kd (MS2 coat protein [1]; [5]): 14.5 nM | apparent Kd (MS2 coat protein [1]; [6]): 13.6 nM

UAAUUCAGGGAGAAGGUCUGAUCGUAACAUGCAGAAGGAUAUCCCAAUAACAUGAGGAUCACCCAUGUUUUGUUAUGCGUCAAC
apparent Kd (MS2 coat protein [1]; [3]): 83 nM | apparent Kd (MS2 coat protein [1]; [4]): 19.8 nM

AGGCUUAAAAUGGAGGAUAUCUGUCGCAAAACAUGAGGAUCACCCAUGUACAUAAUGGGCACCACAGAGAAGGCCAUGUACUUUUC
apparent Kd (MS2 coat protein [1]; [3]): 27.5 nM | apparent Kd (MS2 coat protein [1]; [4]): 11.7 nM

CUGAAGUCUGACCCUCGAAACAUGAGGAUCACCCAUGUAGUCAGAAGGCGAUUGUGAGCAGGAAUCGAGGAUAUGAACUAGUUU
apparent Kd (MS2 coat protein [1]; [5]): 7.72 nM | apparent Kd (MS2 coat protein [1]; [6]): 10 nM

GAUUGGCUAGGAUAUACAGUGUCUAAGUCGACACCGUGAUAACAUGAGGAUCACCCAUGUAGAAGGAGCACAAA
apparent Kd (MS2 coat protein [1]; [5]): 6.78 nM | apparent Kd (MS2 coat protein [1]; [6]): 11.4 nM

GUACAUUUUGCAGGAUAUGUUCAAUACAUGAGGAUCACCCAUGUUCCCUGCUCGGGUCGAGCAUAACAGAAGGGCACUAUAUGU
apparent Kd (MS2 coat protein [1]; [3]): 28.9 nM | apparent Kd (MS2 coat protein [1]; [4]): 12.1 nM

GCGGUCCACUUGGAUACCAGCAGAUUAAUAAACAUGAGGAUCACCCAUGUAAGCGCCUUGUGCCCUUGGCAGCCAGGGUGGUCAG
apparent Kd (MS2 coat protein [1]; designed as: ON switch for theophylline, no ligand): 83.8 nM | apparent Kd (MS2 coat protein [1]; ligand present: theophylline, designed as: ON switch for theophylline): 46.3 nM

GAUGCAACGCAGAAGGUAACCCAAUUAGGAGAUCUACAUGAGGAUCACCCAUGUAUUUGGAAAAUUAAGGAUAUGCCGAGGAUC
apparent Kd (MS2 coat protein [1]; [5]): 14.7 nM | apparent Kd (MS2 coat protein [1]; [6]): 19.5 nM

AGUGGACUGAGGCAGGAUAUCUAUUCAGGAACAUGAGGAUCACCCAUGUCAUGAAAUGACUCGUGAGAGAAGGGCCGUCAACUUAU
apparent Kd (MS2 coat protein [1]; [3]): 22.9 nM | apparent Kd (MS2 coat protein [1]; [4]): 29.5 nM

AACAAGGACAGAGGAUAUAUCAACAUUGAAGUAAUAGAAGGCUGAGAGAAUGAGACUCAUAAACAUGAGGAUCACCCAUGUAAC
apparent Kd (MS2 coat protein [1]; [5]): 82.2 nM | apparent Kd (MS2 coat protein [1]; [6]): 81.4 nM

AGUGAGCAGACAGGAUAUCCACUCAGGUCUGAGUCAACGACAUGAGGAUCACCCAUGUCCUAAAAGGAGAAGGGUCAUGGUCGU
apparent Kd (MS2 coat protein [2]; [3]): 198 nM | apparent Kd (MS2 coat protein [2]; [4]): 107 nM

UGCGCUGAGGGAGGAUAUGACAUGAGGAUCACCCAUGUGAUAGGUUUCUUGUCAGAAGGCCCGCAUGUACCAAAUUAGGUUUGU
apparent Kd (MS2 coat protein [2]; [5]): 94 nM | apparent Kd (MS2 coat protein [2]; [6]): 126 nM

GGAGCACACAUUAACAUGAGGAUCACCCAUGUCAAAAGACAUGAGGAUAUGGAUCCGAAAAGCAUCCAGAAGGCAUGGUGCUCC
apparent Kd (MS2 coat protein [2]; [3]): 567 nM | apparent Kd (MS2 coat protein [2]; [4]): 184 nM

AAUUUAAUACAUGAGGAUCACCCAUGUAAAUUAAUUAAGAUCAAGGAUAUCAGCUCGUUUAGAGCUGAGAAGGUGAUCACAUGU
apparent Kd (MS2 coat protein [2]; [3]): 343 nM | apparent Kd (MS2 coat protein [2]; [4]): 97 nM

CUUCGACAUGAGGAUCACCCAUGUCAGGAUAUUGUUUAUCUGGUGUUGUCCAGAUAUGCAAGAAGGGAUGUGUG
apparent Kd (MS2 coat protein [2]; [5]): 38.4 nM | apparent Kd (MS2 coat protein [2]; [6]): 38.1 nM

AGUUAAUAUCGAGGAUAUCCUCAUAAACAUGAGGAUCACCCAUGUAGAAUGGGAGAAGGCGAUAUUAACAGCAUGUUACAUGCA
apparent Kd (MS2 coat protein [2]; [3]): 210 nM | apparent Kd (MS2 coat protein [2]; [4]): 114 nM

UUGAUAAAUUAGAAGGCGUGAUAAAAUACAAUAAACAUGAGGAUCACCCAUGUGUACCCAUGUUAUGAGGAUAUAGACAUUUAU
apparent Kd (MS2 coat protein [2]; [3]): 365 nM | apparent Kd (MS2 coat protein [2]; [4]): 245 nM

GAGCGAAAGCUCAAUGUCGAUAGCAGAAGGACAUCCUUCAACAUGAAAACAUGAGGAUCACCCAUGUAGGAUAUGCUAUCGACU
apparent Kd (MS2 coat protein [2]; [5]): 5.32 nM | apparent Kd (MS2 coat protein [2]; [6]): 5.84 nM

CAGCGAAAGCUGAAUCUGUAGAGAGAGGAUAUACGUCAUAAGGUGCAAACAUGAGGAUCACCCAUGUAGAAGGCUCUCUACAGU
apparent Kd (MS2 coat protein [2]; [5]): 55.8 nM | apparent Kd (MS2 coat protein [2]; [6]): 460 nM

GUGGAUAGACGCCCACGUGAGACAUGAGGAUCACCCAUGUACAGAAGGUGGAGCGUUAAUGGUGCCAAGGAUAUGUACAUAAGG
apparent Kd (MS2 coat protein [2]; [6]): 5.11 nM

GAAAAUACAUGAGGAUCACCCAUGUAGGAUAUCGCUAUUGUAAUCAUGUUACAUGAUUACAAUAGCGAGAAGGACGUGAGAAAG
apparent Kd (MS2 coat protein [2]; [5]): 24.7 nM | apparent Kd (MS2 coat protein [2]; [6]): 22.3 nM

GGACAUCCCACAGGAUAUGCUGGACUUUGUCCAGCAGAAGGGUGAAGAACAUGAGGAUCACCCAUGUGGAUGUCCAUAUUUAAU
apparent Kd (MS2 coat protein [2]; [3]): 1440 nM | apparent Kd (MS2 coat protein [2]; [4]): 95.4 nM

GAUCUGACAGGAUAUACAUGAGGAUCACCCAUGUGCGAGCUAGCGAAAGCUAGCUUAGGUAGAAGGGUCAGAUC
apparent Kd (MS2 coat protein [2]; [5]): 12.2 nM | apparent Kd (MS2 coat protein [2]; [6]): 18.1 nM
